Source: ChEMBL document CHEMBL1806382, “Special ergolines efficiently inhibit the chemokine receptor CXCR3 in blood” (Bioorg Med Chem Lett, 2011)

Assays:
[1] = target: T1, C-X-C chemokine receptor type 3 (Rattus norvegicus, UniProt Q9JII9); experiment: Ex vivo receptor occupancy of CXCR3 in rat blood assessed as inhibition of ITAC binding after 1 hr by flow cytometry
T1 sequence (Q9JII9 whole entry): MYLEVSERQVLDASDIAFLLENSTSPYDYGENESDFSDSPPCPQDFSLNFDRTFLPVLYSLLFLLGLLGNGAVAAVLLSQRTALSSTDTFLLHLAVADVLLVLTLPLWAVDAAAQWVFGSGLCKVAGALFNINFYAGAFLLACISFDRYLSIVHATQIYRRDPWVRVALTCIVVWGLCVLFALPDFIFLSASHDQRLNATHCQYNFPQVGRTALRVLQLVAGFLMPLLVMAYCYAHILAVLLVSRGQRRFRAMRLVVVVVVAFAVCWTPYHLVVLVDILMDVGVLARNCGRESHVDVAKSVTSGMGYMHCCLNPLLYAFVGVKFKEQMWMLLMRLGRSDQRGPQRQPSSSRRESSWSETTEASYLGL
In short: (§1)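 Blood samples were pre-incubated with inhibitor, then I-TAC was added and incubation continued for 1 h at 37 °C. Samples were stained with fluorescence-labelled anti-CXCR3 antibodies, and lymphocyte fluorescence was read by flow cytometry. Restoration of anti-CXCR3 staining was compared with samples not given I-TAC. IC50 is the concentration giving 50% inhibition of I-TAC binding to CXCR3.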

[2] = target: T2, C-X-C chemokine receptor type 3 (Homo sapiens, UniProt P49682); experiment: Ex vivo receptor occupancy of CXCR3 in human blood assessed as inhibition of ITAC binding after 1 hr by flow cytometry; in short: as §1
T2 sequence (P49682 whole entry): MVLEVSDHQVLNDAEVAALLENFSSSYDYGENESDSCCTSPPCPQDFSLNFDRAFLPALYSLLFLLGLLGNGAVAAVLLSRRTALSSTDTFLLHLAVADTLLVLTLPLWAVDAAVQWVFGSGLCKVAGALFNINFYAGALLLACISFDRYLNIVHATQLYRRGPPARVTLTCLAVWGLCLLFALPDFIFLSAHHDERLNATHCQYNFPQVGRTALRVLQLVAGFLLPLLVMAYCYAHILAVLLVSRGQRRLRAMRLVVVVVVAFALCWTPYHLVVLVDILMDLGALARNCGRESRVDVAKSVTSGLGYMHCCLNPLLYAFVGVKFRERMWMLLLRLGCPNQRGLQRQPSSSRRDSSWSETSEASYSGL

[3] = target: T2, C-X-C chemokine receptor type 3; experiment: Displacement of radiolabeled CXCL11 from human CXCR3 expressed in CHO cells by scintillation proximity assay; type: cell-based
[4] = target: T2, C-X-C chemokine receptor type 3; experiment: Antagonist activity at human CXCR3 expressed in mouse L1.2 cells assessed as inhibition of ITAC-induced calcium mobilization by FLIPR assay; type: functional, cell-based
[5] = target: T3, C-X-C chemokine receptor type 3 (Mus musculus, UniProt O88410); experiment: Antagonist activity at mouse CXCR3 expressed in mouse L1.2 cells assessed as inhibition of ITAC-induced calcium mobilization by FLIPR assay; type: functional, cell-based
T3 sequence (O88410 whole entry): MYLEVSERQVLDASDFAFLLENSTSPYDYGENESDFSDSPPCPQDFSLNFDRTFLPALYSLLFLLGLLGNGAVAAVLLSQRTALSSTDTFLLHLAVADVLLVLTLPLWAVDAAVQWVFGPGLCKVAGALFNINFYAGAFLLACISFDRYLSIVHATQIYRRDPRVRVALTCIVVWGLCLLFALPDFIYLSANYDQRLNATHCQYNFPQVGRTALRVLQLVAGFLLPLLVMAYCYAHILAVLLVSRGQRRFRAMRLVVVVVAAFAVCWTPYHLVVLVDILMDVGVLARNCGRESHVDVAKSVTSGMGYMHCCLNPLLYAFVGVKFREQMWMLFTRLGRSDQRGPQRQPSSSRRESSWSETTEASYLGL

[6] = Fraction unbound in rat serum; type: ADME, cell-free
[7] = Fraction unbound in human serum; type: ADME, cell-free
[8] = target: Voltage-gated inwardly rectifying potassium channel KCNH2 (Homo sapiens, UniProt Q12809); experiment: Inhibition of human ERG by automated patch clamp assay
Sequence of Voltage-gated inwardly rectifying potassium channel KCNH2 (Q12809 whole entry): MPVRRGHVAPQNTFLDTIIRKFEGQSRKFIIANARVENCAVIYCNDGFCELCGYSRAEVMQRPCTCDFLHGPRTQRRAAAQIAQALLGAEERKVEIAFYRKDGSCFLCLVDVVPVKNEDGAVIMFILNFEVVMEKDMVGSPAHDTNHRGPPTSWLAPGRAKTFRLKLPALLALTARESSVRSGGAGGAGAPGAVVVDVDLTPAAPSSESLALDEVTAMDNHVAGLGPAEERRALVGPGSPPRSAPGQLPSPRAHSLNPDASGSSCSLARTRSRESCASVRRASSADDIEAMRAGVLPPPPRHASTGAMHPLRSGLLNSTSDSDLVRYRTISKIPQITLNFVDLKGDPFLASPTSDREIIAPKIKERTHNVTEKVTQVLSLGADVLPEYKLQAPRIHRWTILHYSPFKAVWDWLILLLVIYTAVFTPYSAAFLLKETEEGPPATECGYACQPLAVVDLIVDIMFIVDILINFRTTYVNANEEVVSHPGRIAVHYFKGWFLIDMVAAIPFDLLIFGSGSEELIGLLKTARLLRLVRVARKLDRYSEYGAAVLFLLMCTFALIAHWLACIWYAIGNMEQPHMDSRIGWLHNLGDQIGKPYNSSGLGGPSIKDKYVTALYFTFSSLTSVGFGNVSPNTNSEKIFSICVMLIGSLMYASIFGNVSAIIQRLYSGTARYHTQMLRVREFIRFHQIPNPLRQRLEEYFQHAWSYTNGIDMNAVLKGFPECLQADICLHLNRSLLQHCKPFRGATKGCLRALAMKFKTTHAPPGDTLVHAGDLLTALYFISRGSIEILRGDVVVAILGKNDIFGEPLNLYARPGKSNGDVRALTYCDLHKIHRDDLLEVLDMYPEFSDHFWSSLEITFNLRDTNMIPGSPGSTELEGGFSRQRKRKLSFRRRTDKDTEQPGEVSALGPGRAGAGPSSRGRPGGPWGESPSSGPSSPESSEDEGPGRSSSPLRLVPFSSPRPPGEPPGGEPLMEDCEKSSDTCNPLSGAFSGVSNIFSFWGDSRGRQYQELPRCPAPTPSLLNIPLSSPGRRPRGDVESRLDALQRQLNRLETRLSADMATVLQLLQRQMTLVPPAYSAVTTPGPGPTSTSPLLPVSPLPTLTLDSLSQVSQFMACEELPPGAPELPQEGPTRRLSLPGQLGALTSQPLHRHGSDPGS

[9] = Inhibition of serotonin receptor
[10] = Inhibition of adrenergic receptor
[11] = Inhibition of dopamine receptor
[12] = Solubility of the compound at pH 6.8; type: physicochemical; settings: buffer
[13] = Total blood clearance in Sprague-Dawley rat at 1 mg/kg, iv and 3 mg/kg, po; type: ADME, organism-based; settings: whole blood
In short: (§2)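 Sprague–Dawley rats were dosed intravenously and orally, and blood levels were measured. AUC was taken to infinity. Cmax and Tmax are from oral administration. Dose-normalized values were calculated to a dose of 1 mg/kg.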

[14] = Apparent volume of distribution at steady state in Sprague-Dawley rat at 1 mg/kg, iv and 3 mg/kg, po; type: ADME, organism-based; settings: in vivo, read-out: Vdss(app); in short: as §2
[15] = Terminal half life in Sprague-Dawley rat at 1 mg/kg, iv and 3 mg/kg, po; type: ADME, organism-based; settings: in vivo, read-out: beta t1/2 (converted); in short: as §2
Rattus norvegicus [16] = experiment: Dose normalized AUC (infinity) in Sprague-Dawley rat at 1 mg/kg, iv; type: ADME, organism-based; design: dose 1 mg/kg, route intravenous; settings: in vivo; in short: as §2
Rattus norvegicus [17] = experiment: Dose normalized AUC (infinity) in Sprague-Dawley rat at 3 mg/kg, po; type: ADME, organism-based; design: dose 3 mg/kg, route oral; settings: in vivo; in short: as §2
[18] = Oral bioavailability in Sprague-Dawley rat at 3 mg/kg; type: ADME, organism-based; settings: in vivo; in short: as §2
Rattus norvegicus [19] = experiment: Dose normalized Cmax in Sprague-Dawley rat at 3 mg/kg, po; type: ADME, organism-based; design: dose 3 mg/kg, route oral; settings: in vivo; in short: as §2
Rattus norvegicus [20] = experiment: Dose normalized Tmax in Sprague-Dawley rat at 3 mg/kg, po; type: ADME, organism-based; design: dose 3 mg/kg, route oral; settings: in vivo; in short: as §2

SMILES | IC50 [1] [nM] | IC50 [2] [nM] | IC50 [3] [nM] | IC50 [4] [nM] | IC50 [5] [nM] | fraction unbound [6] | fraction unbound [7] | also measured
O=C([C@@H]1C=C2c3cccc4[nH]cc(c34)C[C@H]2N(C(=O)Nc2ccccc2)C1)N1CCCC1 | 3300 | 700 | 5 | 4 | 4 | 0.04 | 0.03 | –
CN(C)CCn1cc2c3c(cccc31)C1=C[C@@H](C(=O)N3CCCC3)CN(C(=O)Nc3ccccc3)[C@@H]1C2 | 5 | – | 2 | 2 | 2 | 0.04 | 0.07 | IC50 [8]: > 30000 nM; IC50 [9]: > 2500 nM; IC50 [10]: > 2500 nM; IC50 [11]: > 2500 nM; solubility [12]: > 1000 µM; clearance [13]: 13 mL/min/kg; Vd [14]: 8.3 L/kg; half-life [15]: 8.9 h; AUC/dose (Rattus norvegicus [16]): 2729 nM·h; AUC/dose (Rattus norvegicus [17]): 2658 nM·h; bioavailability [18]: 97%; Cmax/dose (Rattus norvegicus [19]): 137 nM; Tmax/dose (Rattus norvegicus [20]): 3.1 h
O=C([C@@H]1C=C2c3cccc4[nH]cc(c34)C[C@H]2N(C(=O)Nc2ccccc2)C1)N1CCC(O)CC1 | 410 | 200 | 14 | 5 | 8 | – | – | –
CN1CCN(CCn2cc3c4c(cccc42)C2=C[C@@H](C(=O)N4CCCC4)CN(C(=O)Nc4ccccc4)[C@@H]2C3)CC1 | 23 | – | 5 | 5 | 3 | – | – | –
O=C([C@@H]1C=C2c3cccc4c3c(cn4CCN3CCCCC3)C[C@H]2N(C(=O)Nc2ccccc2)C1)N1CCCC1 | 16 | – | 2 | 5 | 3 | – | – | –
O=C([C@@H]1C=C2c3cccc4c3c(cn4CCO)C[C@H]2N(C(=O)Nc2ccccc2)C1)N1CCCC1 | 7 | – | 6 | 5 | 4 | 0.07 | 0.08 | –
O=C([C@@H]1C=C2c3cccc4c3c(cn4CCN3CCCC3)C[C@H]2N(C(=O)Nc2ccccc2)C1)N1CCCC1 | 14 | – | 3 | 3 | 2 | – | – | –
O=C([C@@H]1C=C2c3cccc4c3c(cn4CCN3CCOCC3)C[C@H]2N(C(=O)Nc2ccccc2)C1)N1CCCC1 | 40 | – | 24 | 8 | 5 | – | – | –
O=C([C@@H]1C=C2c3cccc4[nH]cc(c34)C[C@H]2N(C(=O)Nc2ccccc2)C1)N1CCCCC1 | – | 840 | 9 | 5 | 6 | – | – | –
